Experimental data taken from ChEMBL document CHEMBL1126928, “N-(1-arylpropionyl)-4-aryltetrahydropyridines, a new class of high-affinity selective sigma receptor ligands” (J Med Chem, 1993).

Assays:
[1] = target: T1, Serotonin 2 (5-HT2) receptor (Rattus norvegicus) (UniProt P30994+P08909+P14842); assay: Percent inhibition of binding of 1.0 nM [3H]-ketanserin to 5-hydroxytryptamine 2 receptor in rat cortical membranes at 10 e-5 M.; assay type: cell membranes; conditions: Membrane
In short: (§1)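 1.0 nM [3H]ketanserin bound to rat cortical membranes. Percent inhibition measured at 10^-5 M test compound, with nonspecific binding defined by 10 μM methysergide.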

[2] = target: Glutamate receptor ionotropic, NMDA 2C (Rattus norvegicus) (UniProt Q00961); assay: Binding affinity for Phencyclidine receptor (1 uM) using 2 nM [3H]- TCP radioligand.
Sequence of Glutamate receptor ionotropic, NMDA 2C (Rattus norvegicus) (Q00961 20-1237 limits assumed): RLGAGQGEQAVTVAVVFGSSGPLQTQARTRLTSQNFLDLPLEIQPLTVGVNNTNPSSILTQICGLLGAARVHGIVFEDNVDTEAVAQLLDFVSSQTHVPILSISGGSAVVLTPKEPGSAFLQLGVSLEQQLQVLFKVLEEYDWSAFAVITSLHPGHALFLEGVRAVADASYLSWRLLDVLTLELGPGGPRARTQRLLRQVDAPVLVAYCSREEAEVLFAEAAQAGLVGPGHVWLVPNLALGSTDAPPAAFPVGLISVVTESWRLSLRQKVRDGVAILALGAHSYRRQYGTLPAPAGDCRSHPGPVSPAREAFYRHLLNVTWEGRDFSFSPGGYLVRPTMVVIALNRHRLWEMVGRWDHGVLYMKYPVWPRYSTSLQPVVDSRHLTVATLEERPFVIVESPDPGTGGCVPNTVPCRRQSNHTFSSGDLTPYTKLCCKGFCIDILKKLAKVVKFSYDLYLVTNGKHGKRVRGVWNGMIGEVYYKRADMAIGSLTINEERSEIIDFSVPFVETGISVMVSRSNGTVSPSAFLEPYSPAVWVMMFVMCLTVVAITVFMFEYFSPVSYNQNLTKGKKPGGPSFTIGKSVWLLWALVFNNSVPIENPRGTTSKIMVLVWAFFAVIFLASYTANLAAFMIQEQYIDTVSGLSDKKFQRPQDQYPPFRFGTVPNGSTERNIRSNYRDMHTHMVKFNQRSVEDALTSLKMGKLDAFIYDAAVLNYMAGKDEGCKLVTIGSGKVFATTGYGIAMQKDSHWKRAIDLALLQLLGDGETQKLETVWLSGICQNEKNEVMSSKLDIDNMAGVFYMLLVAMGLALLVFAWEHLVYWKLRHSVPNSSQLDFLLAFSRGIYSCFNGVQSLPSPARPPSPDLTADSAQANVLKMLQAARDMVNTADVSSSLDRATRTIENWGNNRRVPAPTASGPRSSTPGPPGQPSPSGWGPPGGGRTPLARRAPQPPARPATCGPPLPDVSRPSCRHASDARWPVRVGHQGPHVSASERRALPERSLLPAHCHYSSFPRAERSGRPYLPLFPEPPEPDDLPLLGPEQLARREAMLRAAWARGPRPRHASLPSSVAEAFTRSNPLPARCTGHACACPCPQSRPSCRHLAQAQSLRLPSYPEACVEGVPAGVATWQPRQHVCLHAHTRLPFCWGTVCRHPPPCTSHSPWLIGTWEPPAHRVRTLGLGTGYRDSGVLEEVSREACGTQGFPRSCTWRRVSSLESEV
In short: (§2)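 Test compound at 10^-5 M, reported as percent inhibition of 2 nM [3H]TCP binding. Binding defined with 1 μM PCP.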

[3] = target: T2, D(2) dopamine receptor (Bos taurus, UniProt P20288); assay: Binding affinity against Dopamine receptor D2 in bovine striatal homogenate using 200 pM [3H]- spiperone and 250 nM unlabeled ketanserin
T2 sequence (P20288 whole entry): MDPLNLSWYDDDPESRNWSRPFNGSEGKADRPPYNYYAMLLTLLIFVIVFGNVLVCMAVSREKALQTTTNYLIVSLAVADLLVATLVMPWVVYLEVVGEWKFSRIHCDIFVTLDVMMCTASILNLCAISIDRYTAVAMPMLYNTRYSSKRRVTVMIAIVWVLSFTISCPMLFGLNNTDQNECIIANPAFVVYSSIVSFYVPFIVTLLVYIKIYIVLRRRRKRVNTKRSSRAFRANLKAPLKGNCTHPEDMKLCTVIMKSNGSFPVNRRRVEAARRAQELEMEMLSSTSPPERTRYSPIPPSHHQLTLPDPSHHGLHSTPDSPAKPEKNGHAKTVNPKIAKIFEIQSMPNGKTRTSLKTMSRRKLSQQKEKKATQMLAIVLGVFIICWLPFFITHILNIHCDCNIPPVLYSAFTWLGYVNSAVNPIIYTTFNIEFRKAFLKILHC
In short: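 Bovine striatal homogenate, run like the σ assay, with 200 pM [³H]spiperone (21.2 Ci/mmol). Incubation buffer pH 7.40 containing 250 nM ketanserin to block 5-HT2 binding. Measured by filtration and scintillation counting. Results given as IC50.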

[4] = target: T3, Serotonin 1 (5-HT1) receptor (Rattus norvegicus) (UniProt P28564+P30940+P19327+P28565); assay: Percent inhibition of binding of 3.0 nM [3H]5-HT to 5-hydroxytryptamine 1 receptor in rat caudate membranes at 10 e -5 M.; assay type: cell membranes; conditions: Membrane
In short: (§3)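 Rat caudate membranes incubated with 3.0 nM [3H]-5-HT binoxalate. Percent inhibition recorded at 10^-5 M test compound, with nonspecific binding set with 10 μM unlabeled 5-HT.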

[5] = target: D(1A) dopamine receptor (Rattus norvegicus) (UniProt P18901); assay: Binding affinity for dopamine receptor D1 in rat striatal membranes using 500 pM [3H]- SCH 23390 radioligand; assay type: cell membranes; conditions: Striatum; Membrane
Sequence of D(1A) dopamine receptor (Rattus norvegicus) (P18901 whole entry): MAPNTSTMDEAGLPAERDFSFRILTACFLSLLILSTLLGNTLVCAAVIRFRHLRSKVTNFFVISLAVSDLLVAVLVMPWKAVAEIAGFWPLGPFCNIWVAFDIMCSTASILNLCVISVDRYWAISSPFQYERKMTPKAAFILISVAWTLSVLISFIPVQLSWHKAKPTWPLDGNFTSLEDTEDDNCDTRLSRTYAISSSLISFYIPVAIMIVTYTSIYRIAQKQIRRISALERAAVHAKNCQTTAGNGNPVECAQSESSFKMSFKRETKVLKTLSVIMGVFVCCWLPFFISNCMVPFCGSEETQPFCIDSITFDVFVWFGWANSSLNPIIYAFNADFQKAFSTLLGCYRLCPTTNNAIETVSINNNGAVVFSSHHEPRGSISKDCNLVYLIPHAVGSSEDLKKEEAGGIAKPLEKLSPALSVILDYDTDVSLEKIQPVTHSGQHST
In short: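 Test compound at 10^-5 M, reported as percent inhibition of 500 pM [3H]SCH 23390 binding to rat striatal membranes. Nonspecific binding defined with 100 nM unlabeled SCH 23390.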

[6] = target: T1, Serotonin 2 (5-HT2) receptor (Rattus norvegicus); assay: Percent inhibition of binding of 1.0 nM [3H]ketanserin to 5-hydroxytryptamine 2 receptor in rat cortical membranes at 10 e -5 M; assay type: cell membranes; conditions: Membrane; in short: as §1
[7] = species on record: Rattus norvegicus; assay: Binding affinity against Phencyclidine receptor (1 uM) using 2 nM [3H]- TCP radioligand; in short: as §2
[8] = target: T3, Serotonin 1 (5-HT1) receptor (Rattus norvegicus); assay: Percent inhibition of binding of 3.0 nM [3H]5-HT to 5-hydroxytryptamine 1 receptor in rat caudate membranes at 10 e -5 M; assay type: cell membranes; conditions: Membrane; in short: as §3
[9] = target: Glutamate receptor ionotropic, NMDA 2C (Rattus norvegicus) (UniProt Q00961); assay: Binding affinity for Phencyclidine receptor (1 uM) using 2 nM [3H]- TCP radioligand; in short: as §2
[10] = target: T2, D(2) dopamine receptor; assay: Inhibition of binding against Dopamine receptor D2 in bovine striatal homogenate using 200 pM [3H]- spiperone and 250 nM unlabeled ketanserin

T1 sequence (P08909 whole entry, looked up): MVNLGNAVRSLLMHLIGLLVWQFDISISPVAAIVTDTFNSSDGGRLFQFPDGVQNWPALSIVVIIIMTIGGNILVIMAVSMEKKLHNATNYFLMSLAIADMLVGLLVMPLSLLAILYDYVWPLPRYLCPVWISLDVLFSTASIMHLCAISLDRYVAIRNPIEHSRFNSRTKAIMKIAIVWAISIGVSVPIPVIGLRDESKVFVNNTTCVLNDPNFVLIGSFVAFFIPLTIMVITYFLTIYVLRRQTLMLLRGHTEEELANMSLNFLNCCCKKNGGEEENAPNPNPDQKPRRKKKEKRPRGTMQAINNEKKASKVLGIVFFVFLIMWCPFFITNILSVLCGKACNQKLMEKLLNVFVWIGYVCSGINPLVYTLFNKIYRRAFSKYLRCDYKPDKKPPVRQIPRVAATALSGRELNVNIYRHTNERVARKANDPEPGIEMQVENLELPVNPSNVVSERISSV
T1 sequence (P14842 whole entry, looked up): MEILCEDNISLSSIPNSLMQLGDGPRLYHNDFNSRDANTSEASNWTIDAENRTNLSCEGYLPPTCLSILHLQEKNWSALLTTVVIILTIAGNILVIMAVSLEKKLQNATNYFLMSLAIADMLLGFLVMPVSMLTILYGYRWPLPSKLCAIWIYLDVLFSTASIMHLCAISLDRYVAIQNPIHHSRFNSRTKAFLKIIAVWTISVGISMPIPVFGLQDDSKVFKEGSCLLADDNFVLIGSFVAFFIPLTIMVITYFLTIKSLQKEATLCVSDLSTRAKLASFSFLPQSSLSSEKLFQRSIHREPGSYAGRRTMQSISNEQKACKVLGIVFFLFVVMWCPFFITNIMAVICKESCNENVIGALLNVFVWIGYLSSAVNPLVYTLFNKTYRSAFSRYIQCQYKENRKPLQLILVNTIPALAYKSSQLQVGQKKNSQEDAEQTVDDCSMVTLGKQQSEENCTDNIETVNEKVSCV
T1 sequence (P30994 whole entry, looked up): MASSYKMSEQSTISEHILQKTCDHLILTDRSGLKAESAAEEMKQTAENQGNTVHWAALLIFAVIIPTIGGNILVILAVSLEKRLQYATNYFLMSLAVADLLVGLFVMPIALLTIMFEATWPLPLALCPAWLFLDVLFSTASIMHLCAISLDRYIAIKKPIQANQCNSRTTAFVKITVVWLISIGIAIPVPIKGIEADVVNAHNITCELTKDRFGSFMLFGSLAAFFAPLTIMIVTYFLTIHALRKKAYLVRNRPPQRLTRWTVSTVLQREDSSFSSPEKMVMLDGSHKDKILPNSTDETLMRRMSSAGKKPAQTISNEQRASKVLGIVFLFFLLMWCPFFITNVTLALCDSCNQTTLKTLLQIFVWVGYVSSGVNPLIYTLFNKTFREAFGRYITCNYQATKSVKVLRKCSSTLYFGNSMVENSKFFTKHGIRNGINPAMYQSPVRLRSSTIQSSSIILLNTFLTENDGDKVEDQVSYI

| SMILES | IC50 [3] | also measured |
| --- | --- | --- |
| O=C(CCN1CC=C(c2ccc(Cl)cc2)CC1)c1ccccc1 | > 5 µM | inhibition [1]: 96.9%; Binding affinity [2]: 0; inhibition [4]: 72.4%; Binding affinity [5]: 19 |
| O=C(CCN1CC=C(c2ccc(F)cc2)CC1)c1ccccc1 | > 5 µM | inhibition [6]: 94.8%; inhibition [7]: 0%; inhibition [8]: 64.5%; inhibition [5]: 23.9% |
| O=C(CCN1CC=C(c2ccc(F)cc2)CC1)c1ccc(F)cc1 | > 10 µM |  |
| O=C(CCN1CC=C(c2ccc(Cl)cc2)CC1)c1ccc(F)cc1 | > 5 µM |  |
| O=C(CCN1CC=C(c2ccc(F)cc2)CC1)c1ccc(Br)cc1 | > 13 µM |  |
| COc1ccc(C(=O)CCN2CC=C(c3ccc(Cl)cc3)CC2)cc1OC | > 5 µM |  |
| O=C(CCN1CC=C(c2ccc(Cl)cc2)CC1)c1ccc2c(c1)OCO2 | > 5 µM |  |
| O=C(CCN1CC=C(c2ccc(Cl)cc2)CC1)c1ccc(Cl)cc1 | > 5 µM | inhibition [6]: 84%; Binding affinity [9]: 5.8; inhibition [8]: 49.5%; Binding affinity [5]: 31.6 |
| O=C(CCN1CC=C(c2ccc(Cl)cc2)CC1)c1ccc(Cl)c(Cl)c1 | > 5 µM |  |
| O=C(CCN1CC=C(c2ccc(Cl)cc2)CC1)c1ccc(Br)cc1 | > 5 µM |  |
| O=C(CCN1CC=C(c2ccc(Cl)cc2)CC1)c1ccccc1F | > 5 µM |  |
| N#Cc1ccc(C(=O)CC2CCN(CC3CC3)CC2)cc1 |  | IC50 [10]: > 1000 nM |
| O=C(CCN1CCC(c2ccccc2)CC1)c1ccccc1 | > 5 µM |  |
| CCN(CC)CCC(=O)c1ccccc1 | > 5 µM |  |
| CN(C)CCC(=O)c1ccccc1 | > 5 µM |  |
| C1=C(c2ccccc2)CCNC1 | > 5 µM |  |
| O=C(CCN1CC=C(c2ccc(F)cc2)CC1)c1ccc(Cl)cc1 | > 15 µM |  |
| O=C(CCN1CC=C(c2ccc(Cl)cc2)CC1)c1ccc(F)c(F)c1 | > 5 µM |  |
| c1ccc(CCCCN2CCC(c3ccccc3)CC2)cc1 | 0.335 µM |  |
| O=C(CCN1CC=C(c2ccccc2)CC1)c1ccccc1 | > 5 µM |  |
| CCCN(CCC)CCC(=O)c1ccccc1 | > 5 µM |  |
| Clc1ccc(C2=CCNCC2)cc1 | > 5 µM |  |
